Here are results for nine compounds from ChEMBL document CHEMBL1150299, “Design, synthesis, and application of novel triclosan prodrugs as potential antimalarial and antibacterial agents” (Bioorg Med Chem, 2008).

Converted amounts (≈) assume the structure as drawn.

In one data set the test system is Escherichia coli. Nature of the data set: Antibacterial activity against wild type Escherichia coli K12 after 12 hrs by microdilution method. The class given is functional, organism-based. The settings on record: K12, 12 h. An outline of the steps: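 Wild-type K12 grown in LB to mid-log, diluted 100-fold; 100 µl used to inoculate tubes of 10 mL LB containing inhibitor (stocks about 10 mM in DMSO). IC50 is the mean of at least three sets; values are means ± SD of at least three experiments in duplicate.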
For orientation: IC50 means the concentration at which inhibition is half-maximal. The term MIC denotes the least concentration at which growth counts as inhibited. Low values mean inhibition by little substance, high ones a need for much substance. `NC(=O)CCC(=O)Oc1cc(Cl)ccc1Oc1ccc(Cl)cc1Cl`: the IC50 was 0.22 µM and the MIC is 0.6 µM (≈ 0.233 µg/mL).
In the same order, the values of `O=C(O)CCCC(=O)Oc1cc(Cl)ccc1Oc1ccc(Cl)cc1Cl` are 0.33 µM and 0.75 µM (≈ 0.303 µg/mL).
In the same order, the values of `O=C(Oc1cc(Cl)ccc1Oc1ccc(Cl)cc1Cl)c1cccnc1` are 3.1 µM and 9 µM (≈ 3.55 µg/mL).
In the same order, the values of `C[n+]1cccc(C(=O)Oc2cc(Cl)ccc2Oc2ccc(Cl)cc2Cl)c1.[Cl-]` are 3.6 µM and 10.2 µM.
The compound `CN(C)CCOC(=O)CCCC(=O)Oc1cc(Cl)ccc1Oc1ccc(Cl)cc1Cl` yielded an IC50 of 0.26 µM and an MIC of 0.55 µM (≈ 0.261 µg/mL).
In the same order, the values of `C[N+](C)(C)CCOC(=O)CCCC(=O)Oc1cc(Cl)ccc1Oc1ccc(Cl)cc1Cl.[Cl-]` are 0.42 µM and 1 µM.
`CC(=O)CCC(=O)Oc1cc(Cl)ccc1Oc1ccc(Cl)cc1Cl` showed an IC50 of 77 µM.
Still for that read-out and setting: with `CCCCC(=O)Oc1cc(Cl)ccc1Oc1ccc(Cl)cc1Cl` the figure was 140 µM.
Compound `Oc1cc(Cl)ccc1Oc1ccc(Cl)cc1Cl` [TRICLOSAN] displayed an IC50 of 0.75 µM and an MIC of 1 µM (≈ 0.29 µg/mL).

The test system of the next data set is Plasmodium falciparum. The data set is described as follows: Antimalarial activity against chloroquine-sensitive Plasmodium falciparum FCK2. The class given is functional, organism-based.
Details: not given
Take `NC(=O)CCC(=O)Oc1cc(Cl)ccc1Oc1ccc(Cl)cc1Cl`: the IC50 came out at 6.7 µM and the MIC came to 27.9 µM (≈ 10.8 µg/mL).
As for `O=C(O)CCCC(=O)Oc1cc(Cl)ccc1Oc1ccc(Cl)cc1Cl`, the IC50 stood at 0.52 µM and inhibition of growth (MIC) required 4.8 µM (≈ 1.94 µg/mL).
For `O=C(Oc1cc(Cl)ccc1Oc1ccc(Cl)cc1Cl)c1cccnc1` the same measures were 1.15 µM and 9.7 µM (≈ 3.83 µg/mL).
With `C[n+]1cccc(C(=O)Oc2cc(Cl)ccc2Oc2ccc(Cl)cc2Cl)c1.[Cl-]`, the half-maximal inhibitory concentration (IC50) amounted to 2.07 µM and the minimal inhibitory concentration (MIC) was determined as 13.7 µM.
In the same order, the values of `CN(C)CCOC(=O)CCCC(=O)Oc1cc(Cl)ccc1Oc1ccc(Cl)cc1Cl` are 0.62 µM and 7.9 µM (≈ 3.75 µg/mL).
In the same order, the values of `C[N+](C)(C)CCOC(=O)CCCC(=O)Oc1cc(Cl)ccc1Oc1ccc(Cl)cc1Cl.[Cl-]` are 3.02 µM and 19.7 µM.
For `CC(=O)CCC(=O)Oc1cc(Cl)ccc1Oc1ccc(Cl)cc1Cl`, half-maximal inhibition (IC50) required 0.68 µM and 6.2 µM (≈ 2.4 µg/mL) was the least that counted as inhibitory (MIC).
For `CCCCC(=O)Oc1cc(Cl)ccc1Oc1ccc(Cl)cc1Cl` the same measures were 8.9 µM and 33.8 µM (≈ 12.6 µg/mL).
As for `Oc1cc(Cl)ccc1Oc1ccc(Cl)cc1Cl` [TRICLOSAN], the IC50 turned out to be 2.29 µM and the MIC amounted to 17.6 µM (≈ 5.1 µg/mL).

System in a further data set: not listed separately
Nature of the data set: Stability at -10 to 40 degC after 24 hrs by FPLC assay. In kind it is physicochemical.
Details: not given
An outline of the steps: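 Prodrugs held in Luria Broth (pH 7.2) for 24 h at temperatures between -10 and 40 °C. Release of triclosan monitored by FPLC with UV detection.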
`NC(=O)CCC(=O)Oc1cc(Cl)ccc1Oc1ccc(Cl)cc1Cl`: the Stability entry is reported as “Stable”.
Same read-out and setting: the result for `O=C(O)CCCC(=O)Oc1cc(Cl)ccc1Oc1ccc(Cl)cc1Cl` reads “Stable”.
The same measure, in the same setting: with `O=C(Oc1cc(Cl)ccc1Oc1ccc(Cl)cc1Cl)c1cccnc1` the entry was “Stable”; with `C[n+]1cccc(C(=O)Oc2cc(Cl)ccc2Oc2ccc(Cl)cc2Cl)c1.[Cl-]`, “Stable”.
The same measure, in the same setting: with `CN(C)CCOC(=O)CCCC(=O)Oc1cc(Cl)ccc1Oc1ccc(Cl)cc1Cl` the entry was “Stable”; with `C[N+](C)(C)CCOC(=O)CCCC(=O)Oc1cc(Cl)ccc1Oc1ccc(Cl)cc1Cl.[Cl-]`, “Stable”.
On to `CC(=O)CCC(=O)Oc1cc(Cl)ccc1Oc1ccc(Cl)cc1Cl`, for which the Stability entry was “Stable”.
For the compound `CCCCC(=O)Oc1cc(Cl)ccc1Oc1ccc(Cl)cc1Cl`, the Stability entry is listed as “Stable”.
For the compound `Oc1cc(Cl)ccc1Oc1ccc(Cl)cc1Cl` [TRICLOSAN], the Stability result is given as “Stable”.

The next data set has as its system Plasmodium falciparum. Nature of the data set: Stability assessed as half life of prodrug disappearance in Plasmodium falciparum culture. In kind it is ADME, organism-based. As to conditions: in vivo. An outline of the steps:
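Synchronized young-trophozoite cultures treated with prodrug for 0, 0.5, 3, 6, 12, 18, 24 and 36 h. Parasites isolated into PBS, processed by solid-phase extraction, then analysed by C18 reverse-phase FPLC with absorbance at 230 nm. Half-life derived from loss of the prodrug peak.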
On to `O=C(O)CCCC(=O)Oc1cc(Cl)ccc1Oc1ccc(Cl)cc1Cl`, for which the t1/2 is 570 min.
On the same count and under the same terms, with `CN(C)CCOC(=O)CCCC(=O)Oc1cc(Cl)ccc1Oc1ccc(Cl)cc1Cl` the figure was 567 min.
The same measure, in the same setting: the result for `CC(=O)CCC(=O)Oc1cc(Cl)ccc1Oc1ccc(Cl)cc1Cl` reads 572 min.

The test system of the next data set is Escherichia coli. Nature of the data set: Stability assessed as half life of prodrug disappearance in Escherichia coli culture. In kind it is ADME, organism-based. The settings on record: in vivo. An outline of the steps: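 E. coli cultures exposed to prodrug for 0, 2, 5, 10 and 20 min, then pelleted at 4 °C, washed in LB and resuspended in 50 mM Tris pH 7.5. Extracts cleaned by solid-phase extraction with methanol elution, then run on C18 reverse-phase FPLC with isocratic acetonitrile and UV detection at 230 nm. Half-life taken from prodrug disappearance.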
`NC(=O)CCC(=O)Oc1cc(Cl)ccc1Oc1ccc(Cl)cc1Cl`: the t1/2 came to 12 min.
The same measure, in the same setting: with `O=C(O)CCCC(=O)Oc1cc(Cl)ccc1Oc1ccc(Cl)cc1Cl` the figure was 9 min; with `CN(C)CCOC(=O)CCCC(=O)Oc1cc(Cl)ccc1Oc1ccc(Cl)cc1Cl`, 6 min.
On the same count and under the same terms, with `C[N+](C)(C)CCOC(=O)CCCC(=O)Oc1cc(Cl)ccc1Oc1ccc(Cl)cc1Cl.[Cl-]` the figure was 8 min.
